# Test results published in ChEMBL document CHEMBL4411331, “6-Amino-3-methylpyrimidinones as Potent, Selective, and Orally Efficacious SHP2 Inhibitors” (J Med Chem, 2019).
# Key:
# [1] = Intrinsic clearance in rat liver microsomes; type: ADME, Microsome; settings: read-out: CLH
# [2] = Intrinsic clearance in mouse liver microsomes; type: ADME, Microsome; settings: read-out: CLH
# [3] = Half life in rat liver microsomes; type: ADME, Microsome
# [4] = Oral bioavailability in rat at 1 mg/kg; type: ADME, organism-based; settings: in vivo
# [5] = Drug uptake in human Detroit 562 cells xenografted NU/NU mouse at 20 to 80 mg/kg, po BID; type: ADME, organism-based; settings: in vivo
# Procedure, shortened: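 Detroit-562 xenografts (5 x 10^5 cells subcutaneously in 50% matrigel/HBSS) were grown in female athymic NU/NU mice. At about 300 mm3 the mice were dosed by oral gavage, with 0.5% methylcellulose/0.1% Tween 80 as the vehicle control. Mice were euthanized at set times, and plasma and tumor fragments were collected for compound concentration.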
# [6] = Dose normalized AUC in rat at 1 mg/kg, po; type: ADME, organism-based; settings: in vivo
# [7] = Apparent permeability across apical to basolateral side in human Caco2 cells; type: ADME, cell-based; settings: Caco-2
# [8] = Half life in rat; type: ADME; settings: in vivo
# [9] = Aqueous solubility of the compound in 6.8 pH buffer; type: physicochemical; settings: pH 6.8 buffer
# [10] = Clearance in rat; type: ADME; settings: in vivo
# [11] = Half life in mouse liver microsomes; type: ADME, Microsome
# [12] = Permeability in human Caco2 cells; type: ADME, cell-based; settings: Caco-2, read-out: permeability
# [13] = Dose normalized AUC in rat at 6 mg/kg, po; type: ADME, organism-based; settings: in vivo
# [14] = Oral bioavailability in rat at 6 mg/kg; type: ADME, organism-based; settings: in vivo
Structure (SMILES),microsomal CLint [1],microsomal CLint [2],half-life [3],bioavailability [4],Drug uptake [5],AUC/dose [6],Papp A→B [7],half-life [8],solubility [9],clearance [10],half-life [11],Papp [12],AUC/dose [13],bioavailability [14]
C[C@@H]1OCC2(CCN(c3nc(N)c(Sc4cccnc4C(F)(F)F)c(=O)n3C)CC2)[C@@H]1N,7.9 to 11.1 µL/min/mg,7.9 to 11.1 µL/min/mg,> 2 h,29%,Dose-dependent effect,0.45 µM·h,1.02 ×10⁻⁶ cm/s,10.9 h,980 µM,21 mL/min/kg,> 2 h,–,–,–
Cn1c(N2CCC(C)(CN)CC2)nc(N)c(Sc2cccc(Cl)c2Cl)c1=O,–,–,–,–,–,–,–,–,250 µM,–,–,2.5 ×10⁻⁶ cm/s,–,–
C[C@@H]1OCC2(CCN(c3nc(N)c(Sc4cccc(Cl)c4Cl)c(=O)n3C)CC2)[C@@H]1N,39.3 µL/min/mg,–,0.617 h,38%,–,0.95 µM·h,6.8 ×10⁻⁶ cm/s,–,–,–,–,–,–,–
C[C@H]1C[C@@H](N)C2(CCN(c3nc(N)c(Sc4cccnc4C(F)(F)F)c(=O)n3C)CC2)C1,3.4 µL/min/mg,–,6.6 h,–,–,–,< 0.5 ×10⁻⁶ cm/s,–,–,–,–,–,0.03 µM·h,1%
